# Data from ChEMBL document CHEMBL1152552, “Death receptor 5 promoter-enhancing compounds isolated from Catimbium speciosum and their enhancement effect on TRAIL-induced apoptosis” (Bioorg Med Chem, 2009).
# pIC50: −log10 of the molar value. Activity calls are given as the source filed them. No cut-off for these calls is given here.
# Assays:
# DLD-1 [1] = assay: Induction of apoptosis in TRAIL-resistant human DLD1 cells assessed as accumulation in sub-G1 phase at 9.3 uM after 24 hrs using annexin-V-FITC/propidium iodide staining by flow cytometry in presence of TRAIL; assay type: functional
# DLD-1 [2] = assay: Induction of apoptosis in TRAIL-resistant human DLD1 cells assessed as early apoptotic cells at 18.5 uM after 24 hrs using annexin-V-FITC/propidium iodide staining by flow cytometry in presence of TRAIL; assay type: functional
# DLD-1 [3] = assay: Induction of apoptosis in TRAIL-resistant human DLD1 cells assessed as accumulation in sub-G1 phase after 24 hrs using annexin-V-FITC/propidium iodide staining by flow cytometry; assay type: functional
# DLD-1 [4] = assay: Induction of apoptosis in TRAIL-resistant human DLD1 cells assessed as late apoptotic cells at 9.3 uM after 24 hrs using annexin-V-FITC/propidium iodide staining by flow cytometry in presence of TRAIL; assay type: functional
# DLD-1 [5] = assay: Cytotoxicity against human DLD1 cells co-transfected with Sac1 after 24 hrs; assay type: functional, cell-based; settings: DLD-1, 24 h
# DLD-1 [6] = assay: Decrease in Bcl-xL mRNA expression in human DLD1 cells co-transfected with Sac1 cells at 18.5 uM after 24 hrs by RT-PCR analysis; assay type: functional, cell-based
# DLD-1 [7] = assay: Induction of apoptosis in TRAIL-resistant human DLD1 cells assessed as accumulation in sub-G1 phase at 18.5 uM after 24 hrs using annexin-V-FITC/propidium iodide staining by flow cytometry in presence of TRAIL/caspase 9 inhibitor; assay type: functional, cell-based
# Summary of the method: (§1)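 DLD1/TR cells incubated 24 h with 18.5 uM test agent and 100 ng/mL TRAIL, plus either caspase-8 inhibitor z-IETD-fmk at 25 uM or caspase-9 inhibitor z-LEHD-fmk at 20 uM. Ethanol-fixed, PI/RNase stained, sub-G1 fraction read by flow cytometry (at least 20,000 events). Run in triplicate.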
# DLD-1 [8] = assay: Decrease in Bcl-xL mRNA expression in human DLD1 cells co-transfected with Sac1 cells at 9.3 uM after 24 hrs by RT-PCR analysis; assay type: functional, cell-based
# DLD-1 [9] = assay: Induction of apoptosis in TRAIL-resistant human DLD1 cells assessed as accumulation in sub-G1 phase at 18.5 uM after 24 hrs using annexin-V-FITC/propidium iodide staining by flow cytometry in presence of TRAIL/human recombinant DR5/Fc chimera protein; assay type: functional, cell-based
# Summary of the method: (§2)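 DLD1/TR cells incubated 24 h with 18.5 uM test agent and 100 ng/mL TRAIL, plus 2.5 ug/mL human recombinant DR5/Fc or DR4/Fc chimera. Ethanol-fixed, PI/RNase stained, sub-G1 fraction read by flow cytometry (at least 20,000 events). Run in triplicate.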
# DLD-1 [10] = assay: Induction of apoptosis in TRAIL-resistant human DLD1 cells assessed as accumulation in sub-G1 phase at 18.5 uM after 24 hrs using annexin-V-FITC/propidium iodide staining by flow cytometry in presence of TRAIL; assay type: functional
# AGS [11] = assay: Induction of apoptosis in TRAIL-resistant human AGS cells assessed as early apoptotic cells at 18.5 uM after 24 hrs using annexin-V-FITC/propidium iodide staining by flow cytometry in presence of TRAIL; assay type: functional
# DLD-1 [12] = assay: Activation of caspase 3 in TRAIL-resistant human DLD1 cells co-transfected with Sac1 cells by luminescent assay in presence of TRAIL; assay type: functional, cell-based
# Summary of the method: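 Cells exposed 24 h to 4.6, 9.3 or 18.5 uM test agent and/or 100 ng/mL TRAIL, harvested and lysed. Lysate incubated with luminogenic z-DEVD-aminoluciferin substrate (Caspase-Glo 3/7) for 1 h at room temperature; luminescence read on a luminometer.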
# DLD-1 [13] = assay: Induction of apoptosis in TRAIL-resistant human DLD1 cells assessed as accumulation in sub-G1 phase at 18.5 uM after 24 hrs using annexin-V-FITC/propidium iodide staining by flow cytometry in presence of TRAIL/human recombinant DR4/Fc chimera protein; assay type: functional, cell-based; summary of the method: as §2
# [14] = molecular target: Tumor necrosis factor receptor superfamily member 10B (Homo sapiens) (UniProt O14763); assay: Induction of DR5 receptor promotor activity in human DLD1 cells co-transfected with Sac1 cells at 18.5 uM after 24 hrs by luciferase assay; assay type: cell-based
# Sequence of Tumor necrosis factor receptor superfamily member 10B (Homo sapiens) (O14763 whole entry): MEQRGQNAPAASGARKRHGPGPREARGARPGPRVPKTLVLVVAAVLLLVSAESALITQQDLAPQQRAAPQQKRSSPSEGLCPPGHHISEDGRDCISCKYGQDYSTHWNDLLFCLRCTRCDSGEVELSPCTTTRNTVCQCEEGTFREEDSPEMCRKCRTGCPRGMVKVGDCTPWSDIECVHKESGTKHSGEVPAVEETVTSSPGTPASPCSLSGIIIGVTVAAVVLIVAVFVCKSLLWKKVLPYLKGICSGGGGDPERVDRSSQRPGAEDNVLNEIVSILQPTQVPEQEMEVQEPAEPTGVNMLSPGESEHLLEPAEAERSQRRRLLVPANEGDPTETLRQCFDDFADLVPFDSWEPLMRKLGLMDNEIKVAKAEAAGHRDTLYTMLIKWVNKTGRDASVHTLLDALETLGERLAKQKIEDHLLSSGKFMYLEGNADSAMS
# DLD-1 [15] = assay: Induction of DR5 gene expression in human DLD1 cells co-transfected with Sac1 cells at 9.3 uM after 24 hrs by RT-PCR analysis; assay type: functional
# AGS [16] = assay: Induction of apoptosis in TRAIL-resistant human AGS cells assessed as late apoptotic cells at 9.3 uM after 24 hrs using annexin-V-FITC/propidium iodide staining by flow cytometry in presence of TRAIL; assay type: functional
# DLD-1 [17] = assay: Induction of DR5 protein expression in human DLD1 cells co-transfected with Sac1 cells after 24 hrs by Western blot analysis; assay type: functional, cell-based
# Summary of the method: (§3)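 Lysates of DLD1/TR cells treated 24 h (procaspase-8 after combined TRAIL exposure). Equal protein resolved by SDS-PAGE: 15% for Bcl-xL, 12.5% for DR5, 10% for caspase-8. Transferred to PVDF and probed 1 h at room temperature with primary antibody, then HRP secondary 1 h. Chemiluminescent detection with β-actin as loading control.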
# DLD-1 [18] = assay: Decrease in procaspase 8 in TRAIL-resistant human DLD1 cells co-transfected with Sac1 cells at 18.5 uM by Western blot analysis in presence of TRAIL; assay type: functional, cell-based; summary of the method: as §3
# DLD-1 [19] = assay: Increase in CHOP mRNA expression in human DLD1 cells co-transfected with Sac1 cells; assay type: functional, cell-based
# DLD-1 [20] = assay: Decrease in Bcl-xL protein expression in human DLD1 cells co-transfected with Sac1 cells after 24 hrs by Western blot analysis; assay type: functional, cell-based; summary of the method: as §3
# DLD-1 [21] = assay: Induction of DR4 gene expression in human DLD1 cells co-transfected with Sac1 cells after 24 hrs by RT-PCR analysis; assay type: functional, cell-based
# DLD-1 [22] = assay: Induction of apoptosis in TRAIL-resistant human DLD1 cells assessed as accumulation in sub-G1 phase at 18.5 uM after 24 hrs using annexin-V-FITC/propidium iodide staining by flow cytometry in presence of TRAIL/z-IETD-fmk caspase 8 inhibitor; assay type: functional, cell-based; summary of the method: as §1
# DLD-1 [23] = assay: Induction of apoptosis in TRAIL-resistant human DLD1 cells assessed as early apoptotic cells at 9.3 uM after 24 hrs using annexin-V-FITC/propidium iodide staining by flow cytometry in presence of TRAIL; assay type: functional
# DLD-1 [24] = assay: Induction of apoptosis in TRAIL-resistant human DLD1 cells assessed as late apoptotic cells at 18.5 uM after 24 hrs using annexin-V-FITC/propidium iodide staining by flow cytometry in presence of TRAIL; assay type: functional
# AGS [25] = assay: Induction of apoptosis in TRAIL-resistant human AGS cells assessed as late apoptotic cells at 18.5 uM after 24 hrs using annexin-V-FITC/propidium iodide staining by flow cytometry in presence of TRAIL; assay type: functional
# DLD-1 [26] = assay: Induction of DR5 gene expression in human DLD1 cells co-transfected with Sac1 cells at 18.5 uM after 24 hrs by RT-PCR analysis
# AGS [27] = assay: Induction of apoptosis in TRAIL-resistant human AGS cells assessed as early apoptotic cells at 9.3 uM after 24 hrs using annexin-V-FITC/propidium iodide staining by flow cytometry in presence of TRAIL; assay type: functional
# [28] = molecular target: Tumor necrosis factor receptor superfamily member 10B (Homo sapiens) (UniProt O14763); assay: Induction of DR5 receptor promotor activity in human DLD1 cells co-transfected with Sac1 at 43.9 uM after 24 hrs by luciferase assay; assay type: cell-based; settings: DLD-1
# [29] = molecular target: Tumor necrosis factor receptor superfamily member 10B (Homo sapiens) (UniProt O14763); assay: Induction of DR5 receptor promotor activity in human DLD1 cells co-transfected with Sac1 at 39 uM after 24 hrs by luciferase assay; assay type: cell-based; settings: DLD-1
compound,measurement,setting,value
COc1cc(O)cc(O)c1C(=O)/C=C/c1ccccc1 [CARDAMOMIN],Activity,DLD-1 [1],41.9%
same,Activity,DLD-1 [2],26.7%
same,Activity,DLD-1 [3],15.5%
same,Activity,DLD-1 [4],14.3%
same,pIC50,DLD-1 [5],4.38
same,Activity,DLD-1 [6],Active
same,Activity,DLD-1 [7],inactive
same,Activity,DLD-1 [8],Active
same,Activity,DLD-1 [9],Active
same,Activity,DLD-1 [10],55.8%
same,Activity,AGS [11],30.2%
same,Activity,DLD-1 [12],Dose-dependent effect
same,Activity,DLD-1 [13],inactive
same,fold change (FC),[14],4.1
same,fold change (FC),DLD-1 [15],2
same,Activity,AGS [16],3%
same,Activity,DLD-1 [17],Dose-dependent effect
same,Activity,DLD-1 [18],Active
same,Activity,DLD-1 [19],Dose-dependent effect
same,Activity,DLD-1 [20],Dose-dependent effect
same,Activity,DLD-1 [21],Dose-dependent effect
same,Activity,DLD-1 [22],inactive
same,Activity,DLD-1 [23],14.1%
same,Activity,DLD-1 [24],20.5%
same,Activity,AGS [25],5%
same,fold change (FC),DLD-1 [26],4.1
same,Activity,AGS [27],15%
COc1cc(/C=C/c2ccccc2)oc(=O)c1,fold change (FC),[28],2.5
O=C1C[C@@H](c2ccccc2)Oc2cc(O)cc(O)c21,fold change (FC),[29],2.5
